Results published in ChEMBL document CHEMBL2177013, “Synthesis and biological evaluation of tylophorine-derived dibenzoquinolines as orally active agents: exploration of the role of tylophorine e ring on biological activity” (J Med Chem, 2012).
pEC50: −log10 of the molar value. In brackets after ≈: the same amount, converted by molar mass. Activity calls are given as the source filed them. The calls are words filed in the database; no cut-off is given here.

Assays:
[1] = Cytotoxicity against mouse RAW264.7 cells; format: cell-based
Outline: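 RAW264.7 cells stimulated with LPS/IFNγ and compound-treated in parallel with the NO assay; CC50 taken as concentration giving 50% inhibition of cell growth. Mean of at least three experiments, each in duplicate.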

A549 [2] = assay: Down regulation of cyclin A2 expression in human A549 cells incubated for 24 hrs by Western blotting; format: functional, cell-based
RAW264.7 [3] = assay: Antiinflammatory activity in mouse RAW264.7 cells assessed as inhibition of LPS-induced nitric oxide production incubated for 18 hrs by nitrate/nitrite assay; format: functional, cell-based; conditions: RAW264.7, 18 h
Outline: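 RAW264.7 seeded 65000 cells/well, cultured 24 h, then medium replaced with complete medium containing IFNγ (20 ng/mL)/LPS (5 μg/mL) plus compound at various concentrations for 18 h; nitric oxide measured by Nitrate/Nitrite kit. EC50 as mean of at least three experiments, each in duplicate.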

Murine hepatitis virus [4] = assay: Antiviral activity against Murine hepatitis virus JHM infected in mouse DBT cells assessed as reduction in N-protein expression at 0.2 to 2 uM pre-treated 1 hr before virus infection and measured 24 hrs post infection by immunofluorescent assay; format: functional, organism-based
Outline: (§1)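 DBT murine astrocytoma cells in DMEM/10% heat-inactivated FBS, seeded 2.8 × 10⁵ cells/well the day before infection. Medium switched to DMEM/2% FBS, compound added 1 h before MHV-JHM infection at MOI 0.005. Cytopathic effect viewed by phase contrast and N protein by immunofluorescence at 24 hpi.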

A549 [5] = assay: Induction of c-Jun protein accumulation in human A549 cells incubated for 24 hrs by Western blotting; format: functional, cell-based
[6] = Solubility in DMSO; format: physicochemical
Outline: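 Compound dissolved in DMSO with sonication; maximal volume before precipitation measured and used to calculate saturation solubility.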

NCI-H460 [7] = assay: Growth inhibition of human NCI-H460 cells; format: functional
Outline: (§2)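 Cells seeded per well: NUGC-3 4500, HONE-1 6000, MCF-7 6500, NCI-H460 2500, HepG2 10000, A549 5000; A549 grown in RPMI 1640 with 2 g/L NaHCO₃, 2 mM L-glutamine and 10% FBS. GI₅₀ = concentration giving 50% growth inhibition, mean of at least three experiments each in duplicate. Paclitaxel served as positive control.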

RAW264.7 [8] = assay: Reduction in LPS/INFgamma-induced iNOS protein expression in mouse RAW264.7 cells incubated for 20 hrs by Western blotting; format: functional, cell-based
Outline: (§3)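 LPS/IFNγ-stimulated RAW264.7 cells treated with compound for 20 h. iNOS, COX-2 and GAPDH detected by Western blot; representative of at least three independent experiments.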

NUGC-3 = assay: Growth inhibition of human NUGC3 cells; format: functional; outline: as §2
[9] = Oral bioavailability in Sprague-Dawley rat at 3 mg/kg by HPLC-MS method; format: ADME, organism-based; conditions: in vivo
Outline: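 Male rats (330−380 g, 9−10 weeks), jugular vein cannula implanted 1 day before, fasted. 3 mg/kg given iv or orally (n = 3) in DMA/PEG400 30/70 v/v. Blood (150 μL) drawn at 0, 2, 5 (iv only), 15, 30 min and 1, 2, 4, 6, 8, 12, 24 h; plasma analysed by HPLC-MS; noncompartmental analysis.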

[10] = Solubility in DMA; format: physicochemical
[11] = tested on: Transmissible gastroenteritis virus; assay: Antiviral activity against Transmissible gastroenteritis virus infected in ST cells assessed as reduction in N-protein expression pre-treated before virus infection measured 16 hrs post virus infection by Western blotting; format: functional, organism-based
Outline: (§4)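 ST cells pretreated with compound, then infected with TGEV. Western blot for nucleocapsid (N) protein, caspase 3 (cleavage of procaspase 3) and GAPDH at 16 hpi. Representative of at least three independent experiments.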

MCF7 [12] = assay: Down regulation of cyclin A2 expression in human MCF7 cells incubated for 24 hrs by Western blotting; format: functional, cell-based
NCI-H460 [13] = assay: Down regulation of cyclin A2 expression in human NCI-H460 cells incubated for 24 hrs by Western blotting; format: functional, cell-based
[14] = tested on: Transmissible gastroenteritis virus; assay: Antiviral activity against Transmissible gastroenteritis virus infected in ST cells pre-treated 2 hrs before virus infection measured 6 hrs post virus infection by immunofluorescent assay; format: functional, organism-based; conditions: Alphacoronavirus 1, ST
Outline: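 ST cells, with or without 2 h compound pretreatment (10 concentrations), infected with TGEV at MOI 10. Immunofluorescence with anti-spike and anti-nucleocapsid antibodies at 6 hpi. EC50 from dose–response curves, mean of at least three experiments, each in duplicate.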

NCI-H460 [15] = assay: Induction of c-Jun protein accumulation in human NCI-H460 cells incubated for 24 hrs by Western blotting; format: functional, cell-based
Murine hepatitis virus [16] = assay: Antiviral activity against Murine hepatitis virus JHM infected in mouse DBT cells assessed as reduction in virus-induced cytopathic effect at 0.2 to 2 uM pre-treated 1 hr before virus infection and measured 24 hrs post infection by phase contrast microscopy; format: functional, organism-based; outline: as §1
MCF7 [17] = assay: Induction of c-Jun protein accumulation in human MCF7 cells incubated for 24 hrs by Western blotting; format: functional, cell-based
[18] = tested on: Transmissible gastroenteritis virus; assay: Antiviral activity against Transmissible gastroenteritis virus infected in ST cells assessed as reduction in caspase-3 activation pre-treated before virus infection measured 16 hrs post virus infection by Western blotting; format: functional, organism-based; outline: as §4
SF-268 = assay: Growth inhibition of human SF268 cells; format: functional
Outline: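 SF-268 glioblastoma cells seeded 7500 cells/well in 96-well plates; growth inhibition measured with compound. GI50 as mean of at least three experiments, each in duplicate; paclitaxel positive control.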

RAW264.7 [19] = assay: Reduction in LPS/INFgamma-induced COX2 protein expression in mouse RAW264.7 cells incubated for 20 hrs by Western blotting; format: functional, cell-based; outline: as §3
MCF7 [20] = assay: Growth inhibition of human MCF7 cells; format: functional; outline: as §2
[21] = Growth inhibition of human HONE1 cells; format: functional; outline: as §2
[22] = Tmax in Sprague-Dawley rat at 1.5 mg/kg, po by HPLC-MS method; format: ADME, organism-based; set-up: dose 1.5 mg/kg, route oral; conditions: in vivo
Outline: (§5)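 Male rats (330−380 g, 9−10 weeks old) fitted with a jugular vein cannula 1 day before dosing and fasted; 1.5 mg/kg given iv or orally in DMA/PEG400 (50/50, v/v), n = 3. Blood (150 μL) drawn at 0, 2, 5 (iv only), 15, 30 min and 1, 2, 4, 6, 8, 12, 24 h. Plasma analysed by HPLC-MS; parameters by noncompartmental analysis.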

[23] = Apparent elimination half life in Sprague-Dawley rat at 1.5 mg/kg, iv by HPLC-MS method; format: ADME, organism-based; set-up: dose 1.5 mg/kg, route intravenous; conditions: in vivo, read-out: betat1/2(app) (converted); outline: as §5
[24] = AUC (0 to infinity) in Sprague-Dawley rat at 1.5 mg/kg, po by HPLC-MS method; format: ADME, organism-based; set-up: time infinity, dose 1.5 mg/kg, route oral; conditions: plasma; outline: as §5
[25] = AUC (0 to infinity) in Sprague-Dawley rat at 1.5 mg/kg, iv by HPLC-MS method; format: ADME, organism-based; set-up: time infinity, dose 1.5 mg/kg, route intravenous; conditions: plasma; outline: as §5
[26] = Oral bioavailability in Sprague-Dawley rat at 1.5 mg/kg by HPLC-MS method; format: ADME, organism-based; conditions: in vivo; outline: as §5
[27] = Volume of distribution at steady state in Sprague-Dawley rat at 1.5 mg/kg, iv by HPLC-MS method; format: ADME, organism-based; set-up: dose 1.5 mg/kg, route intravenous; conditions: in vivo, read-out: Vdss; outline: as §5
[28] = Apparent elimination half life in Sprague-Dawley rat at 1.5 mg/kg, po by HPLC-MS method; format: ADME, organism-based; set-up: dose 1.5 mg/kg, route oral; conditions: in vivo, read-out: betat1/2(app) (converted); outline: as §5
[29] = Clearance in Sprague-Dawley rat at 1.5 mg/kg, iv by HPLC-MS method; format: ADME, organism-based; set-up: dose 1.5 mg/kg, route intravenous; conditions: in vivo; outline: as §5
[30] = Cmax in Sprague-Dawley rat at 1.5 mg/kg, po by HPLC-MS method; format: ADME, organism-based; set-up: dose 1.5 mg/kg, route oral; conditions: in vivo; outline: as §5

COc1cc2c3c(c4cc(OC)c(OC)cc4c2cc1OC)CN1CCC[C@@H]1C3 [TYLOPHORINE]
CC50 [1]: 1240 nM | Activity (A549 [2]): Active | pEC50 (RAW264.7 [3]): 6.57 | Activity (Murine hepatitis virus [4]): Active | Activity (A549 [5]): Active | solubility [6]: 10 mM (≈ 3930 µg/mL) | GI50 (NCI-H460 [7]): 230 nM | Activity (RAW264.7 [8]): Active | GI50 (NUGC-3): 190 nM | bioavailability [9]: 66% | solubility [10]: soluble | Activity [11]: Active | Activity (MCF7 [12]): Active | Activity (NCI-H460 [13]): Active | pEC50 [14]: 7.10 | Activity (NCI-H460 [15]): Active | Activity (Murine hepatitis virus [16]): Active | Activity (MCF7 [17]): Active | Activity [18]: Active | GI50 (SF-268): 270 nM | Activity (RAW264.7 [19]): Active | GI50 (MCF7 [20]): 240 nM | GI50 [21]: 270 nM

COc1cc2c(cc1OC)[C@@H]1[C@@H](O)[C@@H]3CCC(=O)N3C[C@@H]1c1cc(OC)c(OC)cc1-2 [TYLOPHOVATINE C]
Tmax [22]: 4.3 h | half-life [23]: 4.6 h | AUC(0-inf) [24]: 453 ng·h/mL | AUC(0-inf) [25]: 448 ng·h/mL | bioavailability [26]: 54.3% | Vd [27]: 12.4 L/kg | half-life [28]: 7.6 h | clearance [29]: 37.6 mL/min/kg | Cmax [30]: 39 ng/mL
